Measurements as given in ChEMBL document CHEMBL3425433, “Discovery of bicyclic pyrazoles as class III histone deacetylase SIRT1 and SIRT2 inhibitors” (Bioorg Med Chem Lett, 2015).
The source made the active and inactive calls. The rule behind the calls is not given here.

How the values were obtained:
[1] = target: T1, Protein deacetylase HDAC6 (Homo sapiens) (UniProt Q9UBN7); experiment: Inhibition of HDAC6 (unknown origin)
T1 sequence (whole entry): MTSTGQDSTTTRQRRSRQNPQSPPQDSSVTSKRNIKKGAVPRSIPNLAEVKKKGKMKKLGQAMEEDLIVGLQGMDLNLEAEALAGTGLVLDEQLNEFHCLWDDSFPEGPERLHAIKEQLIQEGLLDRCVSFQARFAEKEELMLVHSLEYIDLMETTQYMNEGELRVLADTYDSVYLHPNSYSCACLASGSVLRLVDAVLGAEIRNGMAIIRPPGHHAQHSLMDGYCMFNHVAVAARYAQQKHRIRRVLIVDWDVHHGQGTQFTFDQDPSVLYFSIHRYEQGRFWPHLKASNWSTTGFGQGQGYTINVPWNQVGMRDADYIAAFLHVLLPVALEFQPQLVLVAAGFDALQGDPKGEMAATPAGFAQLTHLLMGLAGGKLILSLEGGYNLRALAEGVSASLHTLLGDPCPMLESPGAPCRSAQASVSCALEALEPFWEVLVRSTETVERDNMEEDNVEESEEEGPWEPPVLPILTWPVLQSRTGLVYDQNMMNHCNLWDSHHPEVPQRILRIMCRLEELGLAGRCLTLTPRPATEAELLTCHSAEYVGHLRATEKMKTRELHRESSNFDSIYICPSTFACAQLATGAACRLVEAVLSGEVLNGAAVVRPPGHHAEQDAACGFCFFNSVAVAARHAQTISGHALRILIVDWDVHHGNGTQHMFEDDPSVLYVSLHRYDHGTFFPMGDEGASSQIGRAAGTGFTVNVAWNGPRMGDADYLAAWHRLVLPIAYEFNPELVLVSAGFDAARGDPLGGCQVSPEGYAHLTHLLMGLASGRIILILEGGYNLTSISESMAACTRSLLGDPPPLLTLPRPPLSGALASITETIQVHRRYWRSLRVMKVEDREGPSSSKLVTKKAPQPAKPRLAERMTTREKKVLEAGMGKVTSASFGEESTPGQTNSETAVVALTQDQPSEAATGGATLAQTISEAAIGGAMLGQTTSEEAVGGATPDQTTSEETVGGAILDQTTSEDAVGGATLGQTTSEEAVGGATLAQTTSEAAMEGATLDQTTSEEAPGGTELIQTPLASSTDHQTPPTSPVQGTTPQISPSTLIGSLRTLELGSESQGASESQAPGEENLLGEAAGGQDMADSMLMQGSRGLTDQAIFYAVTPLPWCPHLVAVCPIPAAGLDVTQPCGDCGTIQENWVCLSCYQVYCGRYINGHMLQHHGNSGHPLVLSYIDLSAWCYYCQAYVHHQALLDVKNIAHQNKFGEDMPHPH

[2] = target: T2, NAD-dependent protein deacetylase sirtuin-1 (Homo sapiens) (UniProt Q96EB6); experiment: Inhibition of His-tagged human recombinant SIRT1 expressed in Escherichia coli at 20 uM using Cbz-Lys(Ac)-AMC as substrate by fluorescence assay
T2 sequence (whole entry): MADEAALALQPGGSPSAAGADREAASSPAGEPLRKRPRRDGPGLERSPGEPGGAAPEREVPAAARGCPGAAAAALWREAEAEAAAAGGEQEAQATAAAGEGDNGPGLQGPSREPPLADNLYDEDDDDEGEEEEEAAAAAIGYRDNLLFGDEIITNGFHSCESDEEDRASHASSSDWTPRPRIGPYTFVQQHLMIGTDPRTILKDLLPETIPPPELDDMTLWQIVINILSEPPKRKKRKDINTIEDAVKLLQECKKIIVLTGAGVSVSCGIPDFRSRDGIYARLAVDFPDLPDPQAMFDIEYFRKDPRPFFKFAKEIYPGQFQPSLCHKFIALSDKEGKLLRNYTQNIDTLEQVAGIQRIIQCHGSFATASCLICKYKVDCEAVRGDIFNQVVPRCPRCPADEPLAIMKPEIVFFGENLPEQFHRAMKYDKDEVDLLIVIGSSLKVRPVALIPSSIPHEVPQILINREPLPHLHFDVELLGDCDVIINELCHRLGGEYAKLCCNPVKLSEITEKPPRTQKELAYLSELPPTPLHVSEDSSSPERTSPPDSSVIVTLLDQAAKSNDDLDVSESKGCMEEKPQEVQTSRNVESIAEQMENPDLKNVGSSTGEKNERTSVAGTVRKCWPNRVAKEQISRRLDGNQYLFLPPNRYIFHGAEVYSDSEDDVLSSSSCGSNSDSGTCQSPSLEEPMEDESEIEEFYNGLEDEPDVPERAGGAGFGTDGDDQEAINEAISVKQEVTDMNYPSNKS
How it was run: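 Fluorescence deacetylase assay with in-house Cbz-Lys(Ac)-AMC substrate. Values are means of three experiments on racemic material. Single-point lines were tested at 20 µM, and less than 20% inhibition was scored as no inhibition.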

[3] = target: Histone deacetylase 4 (Homo sapiens) (UniProt P56524); experiment: Inhibition of HDAC4 (unknown origin)
Histone deacetylase 4 (Homo sapiens), sequence (P56524 whole entry): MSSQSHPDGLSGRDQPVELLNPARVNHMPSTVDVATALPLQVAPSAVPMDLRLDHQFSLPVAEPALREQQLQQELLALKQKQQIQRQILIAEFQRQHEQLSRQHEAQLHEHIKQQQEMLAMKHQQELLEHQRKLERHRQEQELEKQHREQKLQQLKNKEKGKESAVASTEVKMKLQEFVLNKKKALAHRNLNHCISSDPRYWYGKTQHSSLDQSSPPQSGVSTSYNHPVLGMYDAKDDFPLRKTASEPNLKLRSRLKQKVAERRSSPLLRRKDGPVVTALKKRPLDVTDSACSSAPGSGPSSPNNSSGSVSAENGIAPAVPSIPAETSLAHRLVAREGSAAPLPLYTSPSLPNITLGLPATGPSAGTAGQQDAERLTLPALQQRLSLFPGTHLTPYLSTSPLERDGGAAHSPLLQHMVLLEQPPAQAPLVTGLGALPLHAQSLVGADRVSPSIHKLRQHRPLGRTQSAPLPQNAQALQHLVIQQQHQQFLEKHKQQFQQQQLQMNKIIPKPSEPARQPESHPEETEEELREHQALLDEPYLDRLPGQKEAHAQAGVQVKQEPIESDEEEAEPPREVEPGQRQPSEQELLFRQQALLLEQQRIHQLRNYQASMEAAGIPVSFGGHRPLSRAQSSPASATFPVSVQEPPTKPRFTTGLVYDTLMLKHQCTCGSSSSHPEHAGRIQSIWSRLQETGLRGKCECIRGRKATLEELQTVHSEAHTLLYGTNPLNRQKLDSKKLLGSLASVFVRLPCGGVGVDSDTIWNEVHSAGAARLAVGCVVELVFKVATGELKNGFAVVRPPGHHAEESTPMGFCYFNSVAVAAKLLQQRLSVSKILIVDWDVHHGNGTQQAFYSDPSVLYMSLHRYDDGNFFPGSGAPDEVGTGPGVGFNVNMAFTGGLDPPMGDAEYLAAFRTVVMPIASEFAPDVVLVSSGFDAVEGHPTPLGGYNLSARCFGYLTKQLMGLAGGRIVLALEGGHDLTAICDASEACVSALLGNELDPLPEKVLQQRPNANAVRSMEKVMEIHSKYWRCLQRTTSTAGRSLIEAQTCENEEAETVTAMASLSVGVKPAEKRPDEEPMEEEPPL

[4] = target: Histone deacetylase 5 (Homo sapiens) (UniProt Q9UQL6); experiment: Inhibition of HDAC5 (unknown origin)
Histone deacetylase 5 (Homo sapiens), sequence (Q9UQL6 whole entry): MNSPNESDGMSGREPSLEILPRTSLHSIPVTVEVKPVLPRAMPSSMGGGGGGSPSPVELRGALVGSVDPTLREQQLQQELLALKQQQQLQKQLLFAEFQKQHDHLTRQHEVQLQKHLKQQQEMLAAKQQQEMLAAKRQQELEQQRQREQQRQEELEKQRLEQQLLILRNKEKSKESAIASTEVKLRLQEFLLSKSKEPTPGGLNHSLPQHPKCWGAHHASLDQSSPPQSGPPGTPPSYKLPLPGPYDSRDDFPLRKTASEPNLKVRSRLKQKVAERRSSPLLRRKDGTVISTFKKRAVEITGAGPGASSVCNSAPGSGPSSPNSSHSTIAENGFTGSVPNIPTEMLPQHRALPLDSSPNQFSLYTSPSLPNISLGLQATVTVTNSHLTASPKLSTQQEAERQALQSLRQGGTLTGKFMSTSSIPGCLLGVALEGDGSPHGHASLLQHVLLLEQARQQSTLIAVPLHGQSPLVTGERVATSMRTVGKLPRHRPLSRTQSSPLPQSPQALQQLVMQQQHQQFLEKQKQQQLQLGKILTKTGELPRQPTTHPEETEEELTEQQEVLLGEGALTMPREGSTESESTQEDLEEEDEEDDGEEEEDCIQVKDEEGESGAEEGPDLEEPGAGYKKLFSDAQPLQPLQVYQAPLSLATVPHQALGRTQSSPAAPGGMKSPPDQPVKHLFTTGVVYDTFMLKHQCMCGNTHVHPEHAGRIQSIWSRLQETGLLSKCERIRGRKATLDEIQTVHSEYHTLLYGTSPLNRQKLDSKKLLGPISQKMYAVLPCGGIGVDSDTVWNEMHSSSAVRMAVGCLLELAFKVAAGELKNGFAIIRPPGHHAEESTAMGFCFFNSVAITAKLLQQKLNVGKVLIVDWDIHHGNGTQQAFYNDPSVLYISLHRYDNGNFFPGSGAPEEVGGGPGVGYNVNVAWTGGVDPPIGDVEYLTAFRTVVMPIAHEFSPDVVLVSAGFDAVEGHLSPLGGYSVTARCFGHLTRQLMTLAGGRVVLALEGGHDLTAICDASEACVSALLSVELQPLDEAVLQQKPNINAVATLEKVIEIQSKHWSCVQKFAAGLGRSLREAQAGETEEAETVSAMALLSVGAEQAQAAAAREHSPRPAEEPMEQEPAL

Compound | inhibition [1] | inhibition [2] | inhibition [3] | inhibition [4]
Cn1c(-c2n[nH]c3c2CC(C)(C)CC3C(N)=O)cc2ccccc21 (racemic) | inactive | < 20% | inactive | inactive
NC(=O)C1CC2(Cc3c(-c4ccc(Cl)cc4)n[nH]c31)OCCO2 (racemic) | inactive | < 20% | inactive | inactive
NC(=O)C1CCCc2c(-c3ccc(Cl)c(F)c3)n[nH]c21 (racemic) | inactive |  | inactive | inactive
NC(=O)C1CCCc2c(-c3ccc(Br)cc3)n[nH]c21 (racemic) | inactive |  | inactive | inactive
CNC(=O)C1CCCc2c(-c3ccc(Cl)cc3)n[nH]c21 (racemic) | inactive | < 20% | inactive | inactive
CC1(C)Cc2c(-c3ccc(Br)cc3)n[nH]c2C(C(N)=O)C1 (racemic) | inactive | 56% | inactive | inactive
CC1(C)Cc2c(-c3cc4ccccc4s3)n[nH]c2C(C(N)=O)C1 (racemic) | inactive | 53% | inactive | inactive
NC(=O)C1CC(c2ccccc2)Cc2c(-c3ccc(Cl)cc3)n[nH]c21 (mixture of isomers) | inactive | 59% | inactive | inactive
NC(=O)C1CCCc2c(-c3ccccc3Cl)n[nH]c21 (racemic) | inactive | < 20% | inactive | inactive
NC(=O)C1CCCc2c(-c3ccc(F)cc3)n[nH]c21 (racemic) | inactive | 42% | inactive | inactive
NC(=O)C1CCCc2c(-c3nc4ccccc4s3)n[nH]c21 (racemic) | inactive |  | inactive | inactive
NC(=O)C1CCCc2c(-c3ccc(C(F)(F)F)cc3)n[nH]c21 (racemic) | inactive | < 20% | inactive | inactive
Cn1c(-c2n[nH]c3c2CCCC3C(N)=O)cc2ccccc21 (racemic) | inactive |  | inactive | inactive
CCOC(=O)C1CCCc2c(-c3ccc(Cl)c(F)c3)n[nH]c21 (racemic) | inactive | < 20% | inactive | inactive
NC(=O)C1Cc2ccccc2Cc2c(-c3ccc(Cl)cc3)n[nH]c21 (racemic) | inactive | 42% | inactive | inactive
NC(=O)C1CCCc2c(-c3cccs3)n[nH]c21 (racemic) | inactive | 47% | inactive | inactive
NC(=O)C1CCCc2c(-c3ccccc3)n[nH]c21 (racemic) | inactive | 44% | inactive | inactive
NC(=O)C1CCCc2c(-c3csc4ccccc34)n[nH]c21 (racemic) | inactive | 48% | inactive | inactive

Compound | inhibition [1] | inhibition [2] | inhibition [3] | inhibition [4]
NC(=O)C1CCCCCc2c(-c3ccc(Cl)cc3)n[nH]c21 (racemic) | inactive | 28% | inactive | inactive
NC(=O)C1CCCCc2c(-c3ccc(Cl)cc3)n[nH]c21 (racemic) | inactive |  | inactive | inactive
NC(=O)C1CCCc2c(-c3ccc(Cl)cc3)n[nH]c21 (racemic) | inactive |  | inactive | inactive
Cn1c(-c2n[nH]c3c2CCCC3C(N)=O)cc2cc(Cl)ccc21 (racemic) | inactive | 31% | inactive | inactive
Cn1cc(-c2n[nH]c3c2CCCC3C(N)=O)c2ccccc21 (racemic) | inactive | < 20% | inactive | inactive
NC(=O)C1CCCc2c(-c3cc4cc(Br)ccc4s3)n[nH]c21 (racemic) | inactive | 38% | inactive | inactive
COc1ccc(-c2n[nH]c3c2CCCC3C(N)=O)cc1 (racemic) | inactive | < 20% | inactive | inactive
NC(=O)C1CCCc2c(-c3ccc(Cl)cc3Cl)n[nH]c21 (racemic) | inactive | 24% | inactive | inactive
NC(=O)C1CCCc2c(-c3cc4ccccc4o3)n[nH]c21 (racemic) | inactive |  | inactive | inactive
NC(=O)C1CCCc2c(-c3cc4ccccc4s3)n[nH]c21 (racemic) | inactive |  | inactive | inactive
NC(=O)C1CCCc2c(-c3cc(Br)cs3)n[nH]c21 (racemic) | inactive |  | inactive | inactive
Cc1ccc(-c2n[nH]c3c2CCCC3C(N)=O)cc1 (racemic) | inactive |  | inactive | inactive
CC1(C)Cc2c(-c3ccc(Cl)c(Cl)c3)n[nH]c2C(C(N)=O)C1 (racemic) | inactive | 23% | inactive | inactive
CC1(C)CCC(C(N)=O)c2[nH]nc(-c3ccc(Cl)cc3)c21 (racemic) | inactive | < 20% | inactive | inactive
NC(=O)C1CCCc2c(-c3cc4ccccc4[nH]3)n[nH]c21 (racemic) | inactive | 46% | inactive | inactive
CC1(C)Cc2c(-c3ccc(Cl)cc3)n[nH]c2C(C(N)=O)C1 (racemic) | inactive |  | inactive | inactive
NC(=O)C1CCCc2c(-c3cccc(Cl)c3)n[nH]c21 (racemic) | inactive | 27% | inactive | inactive
